According to ChEMBL document CHEMBL1157869, “Discovering some novel tetrahydroquinoline derivatives bearing the biologically active sulfonamide moiety as a new class of antitumor agents” (Eur J Med Chem, 2010):
≈ marks a conversion by molar mass, not a printed value.

What was measured:
[1] = Antitumor activity against mouse EAC cells assessed as non viable cells at 100 ug/mL after 2 hrs by trypan blue exclusion test; assay type: functional, Ehrlich
Outline: (§1)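 Cells came from the ascitic fluid of preinoculated female Swiss albino mice and were suspended in medium with glutamine, fetal calf serum and antibiotics. Compound from DMSO dilutions was added as 0.1 mL, equal to the stated µg level, to medium plus 0.1 mL cell suspension (2 × 10^6). After 2 h at 37 °C, the percentage of non-viable cells was counted by trypan blue exclusion.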

[2] = Antitumor activity against mouse EAC cells assessed as non viable cells at 50 ug/mL after 2 hrs by trypan blue exclusion test; assay type: functional, Ehrlich; outline: as §1
[3] = Antitumor activity against mouse EAC cells assessed as non viable cells at 25 ug/mL after 2 hrs by trypan blue exclusion test; assay type: functional, Ehrlich; outline: as §1
[4] = Antitumor activity against mouse EAC cells assessed as non viable cells at 10 ug/mL after 2 hrs by trypan blue exclusion test; assay type: functional, Ehrlich; outline: as §1
[5] = Antitumor activity against mouse EAC cells assessed as non viable cells after 2 hrs by trypan blue exclusion test; assay type: functional, cell-based; settings: Ehrlich
Outline: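 EAC cells were aspirated from the ascitic fluid of preinoculated female Swiss albino mice and suspended in medium containing glutamine, fetal calf serum, streptomycin and penicillin. Tubes received compound from DMSO dilutions (0.1 mL, corresponding to 100, 50, 25 or 10 µg) plus 0.1 mL cells and were held at 37 °C for 2 h. Non-viable cells were counted by trypan blue exclusion, and IC50 was read from the survival-versus-concentration curve.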

Compound COc1cc(OC)c(C2C(C#N)=C(N)N(c3ccc(S(N)(=O)=O)cc3)C3=C2C(=O)CCC3)cc1OC (stereo not given) has an Activity [1] of 100%, an Activity [2] of 100% and an Activity [3] of 72%. It also gave an Activity [4] of 40% and an IC50 [5] of 12 µg/mL (≈ 23.5 µM).

Compound COc1cc(C2C(C#N)=C(N)N(c3ccc(S(N)(=O)=O)cc3)C3=C2C(=O)CCC3)ccc1O (stereo not given) has an Activity [1] of 100%, an Activity [2] of 90% and an Activity [3] of 50%. The Activity [4] was 0% and the IC50 [5] was 25 µg/mL (≈ 53.6 µM).

For N#CC1=C(N)N(c2ccc(S(N)(=O)=O)cc2)C2=C(C(=O)CCC2)C1c1ccc(Cl)cc1Cl (stereo not given), the Activity [1] was 95%, the Activity [2] was 65% and the Activity [3] was 50%. For the same compound, the Activity [4] was 40% and the IC50 [5] was 25 µg/mL (≈ 51.1 µM).

With Cc1ccc(C2C(C#N)=C(N)N(c3ccc(S(N)(=O)=O)cc3)C3=C2C(=O)CCC3)cc1 (stereo not given) the Activity [1] was 100%, the Activity [2] was 50% and the Activity [3] was 30%. The Activity [4] was 30% and the IC50 [5] was 50 µg/mL (≈ 115 µM).

For N#CC1=C(N)N(c2ccc(S(N)(=O)=O)cc2)C2=C(C(=O)CCC2)C1/C=C/c1ccccc1 (stereo not given), the Activity [1] was 45%, the Activity [2] was 40% and the Activity [3] was 10%. The Activity [4] was 2% and the IC50 [5] was greater than 100 µg/mL.

Work on N#CC1=C(N)N(c2ccc(S(N)(=O)=O)cc2)C2=C(C(=O)CCC2)C1c1c(O)ccc2ccccc12 (stereo not given) yielded an Activity [1] of 15%, an Activity [2] of 5% and an Activity [3] of 0%. For the same compound, the Activity [4] was 0% and the IC50 [5] was greater than 100 µg/mL.

Compound N#CC1=C(N)N(c2ccc(S(N)(=O)=O)cc2)C2=C(C(=O)CCC2)C1c1ccc([N+](=O)[O-])cc1 (stereo not given) has an Activity [1] of 100%, an Activity [2] of 95% and an Activity [3] of 80%. For the same compound, the Activity [4] was 85% and the IC50 [5] was 2.5 µg/mL (≈ 5.37 µM).

For N#CC1=C(N)N(c2ccc(S(N)(=O)=O)cc2)C2=C(C(=O)CCC2)C1c1cccs1 (stereo not given), the Activity [1] was 100%, the Activity [2] was 88% and the Activity [3] was 80%. For the same compound, the Activity [4] was 70% and the IC50 [5] was 5 µg/mL (≈ 11.7 µM).

N#CC1=C(N)N(c2ccc(S(N)(=O)=O)cc2)C2=C(C(=O)CCC2)C1c1ccccc1 (stereo not given) gave an Activity [1] of 40%, an Activity [2] of 40% and an Activity [3] of 30%. For the same compound, the Activity [4] was 10% and the IC50 [5] was greater than 100 µg/mL.

N#CC1=C(N)N(c2ccc(S(N)(=O)=O)cc2)C2=C(C(=O)CCC2)C1c1ccc(O)cc1 (stereo not given) gave an Activity [1] of 100%, an Activity [2] of 100% and an Activity [3] of 95%. The Activity [4] was 90% and the IC50 [5] was 3 µg/mL (≈ 6.87 µM).

For CCOc1cc(C2C(C#N)=C(N)N(c3ccc(S(N)(=O)=O)cc3)C3=C2C(=O)CCC3)ccc1OC (stereo not given), the Activity [1] was 100%, the Activity [2] was 70% and the Activity [3] was 60%. For the same compound, the Activity [4] was 50% and the IC50 [5] was 10 µg/mL (≈ 20.2 µM).

In the case of Cc1ccc(C2C(C#N)=C(N)N(c3ccc(S(N)(=O)=O)cc3)C3=C2C(=O)CCC3)o1 (stereo not given), the Activity [1] is reported as 45%, the Activity [2] is reported as 40% and the Activity [3] is reported as 10%. The Activity [4] was 2% and the IC50 [5] was greater than 100 µg/mL.

With N#CC1=C(N)N(c2ccc(S(N)(=O)=O)cc2)C2=C(C(=O)CCC2)C1c1ccco1 (stereo not given) the Activity [1] was 10%, the Activity [2] was 5% and the Activity [3] was 0%. For the same compound, the Activity [4] was 0% and the IC50 [5] was greater than 100 µg/mL.

In the case of COc1ccc(C2C(C#N)=C(N)N(c3ccc(S(N)(=O)=O)cc3)C3=C2C(=O)CCC3)cc1 (stereo not given), the Activity [1] is reported as 100%, the Activity [2] is reported as 90% and the Activity [3] is reported as 50%. The Activity [4] was 30% and the IC50 [5] was 25 µg/mL (≈ 55.5 µM).

Compound COc1cccc2c1C(=O)c1c(O)c3c(c(O)c1C2=O)C[C@@](O)(C(=O)CO)C[C@@H]3O[C@H]1C[C@H](N)[C@H](O)[C@H](C)O1 [DOXORUBICIN] has an Activity [1] of 100%, an Activity [2] of 60% and an Activity [3] of 39%. For the same compound, the Activity [4] was 20% and the IC50 [5] was 37.5 µg/mL (≈ 69 µM).

Work on COc1ccc2ccccc2c1C1C(C#N)=C(N)N(c2ccc(S(N)(=O)=O)cc2)C2=C1C(=O)CCC2 (stereo not given) yielded an Activity [1] of 80%, an Activity [2] of 70% and an Activity [3] of 62%. The Activity [4] was 40% and the IC50 [5] was 12.5 µg/mL (≈ 25 µM).

Work on N#CC1=C(N)N(c2ccc(S(N)(=O)=O)cc2)C2=C(C(=O)CCC2)C1c1cccc([N+](=O)[O-])c1 (stereo not given) yielded an Activity [1] of 71%, an Activity [2] of 73% and an Activity [3] of 50%. The Activity [4] was 42% and the IC50 [5] was 25 µg/mL (≈ 53.7 µM).

COc1ccc(C2C(C#N)=C(N)N(c3ccc(S(N)(=O)=O)cc3)C3=C2C(=O)CCC3)c2ccccc12 (stereo not given) gave an Activity [1] of 90%, an Activity [2] of 30% and an Activity [3] of 10%. The Activity [4] was 10% and the IC50 [5] was 70 µg/mL (≈ 140 µM).

For COc1ccccc1C1C(C#N)=C(N)N(c2ccc(S(N)(=O)=O)cc2)C2=C1C(=O)CCC2 (stereo not given), the Activity [1] was 0%, the Activity [2] was 0% and the Activity [3] was 0%. For the same compound, the Activity [4] was 0% and the IC50 [5] was greater than 100 µg/mL.
